In the library only some 7.6% were active in any assay of this set; here they are far more common.
D1 mod: allosterically modulates the human D1 dopamine receptor; B-score at 10 µM; P21728; HEK293 D1, CRE-luciferase, dopamine EC30 potentiation; actives deviate in either direction; 5.9% of 58,000 active;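 active = luminescence count or its row- and column-corrected plate score outside the 99.7% band of the plate's sample wells, on either side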
Target sequence (P21728 whole entry, looked up): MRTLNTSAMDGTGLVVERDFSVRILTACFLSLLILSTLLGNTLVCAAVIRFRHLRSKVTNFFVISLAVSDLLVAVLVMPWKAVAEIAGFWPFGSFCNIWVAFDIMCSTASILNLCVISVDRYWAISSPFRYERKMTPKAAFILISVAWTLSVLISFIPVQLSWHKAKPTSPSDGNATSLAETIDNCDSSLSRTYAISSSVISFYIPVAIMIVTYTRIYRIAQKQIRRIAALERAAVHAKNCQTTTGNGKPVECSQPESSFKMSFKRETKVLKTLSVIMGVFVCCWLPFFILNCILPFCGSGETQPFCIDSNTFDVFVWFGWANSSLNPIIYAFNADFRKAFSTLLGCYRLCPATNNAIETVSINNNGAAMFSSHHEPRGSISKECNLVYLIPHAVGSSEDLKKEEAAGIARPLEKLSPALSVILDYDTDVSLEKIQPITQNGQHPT
HEK293 NFkB inh: lowers PMA/ionomycin-induced NF-kB signal in HEK293 cells. 0.21% of 62,000 active. inhibition, % at 3 µM. HEK-293 NF-kB luciferase reporter, luminescence;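 active = inhibition above the mean of all tested compounds plus 3 SD, cut at about 40% in these data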;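 note: 0% = stimulated DMSO wells and 100% = 10 µM reference inhibitor 5653914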
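System – HEK-293 cells with stable firefly luciferase reporter driven by four HIV NF-kB elements · Doses – one dose, 3 µM · Schedule – 1 h compound pre-incubation, 16 h PMA/ionomycin at 37 °C · Technique – luminescence from luciferase substrate reagent · Measure – percent inhibition normalized per plate to DMSO and reference-inhibitor controls · Replicates – tested once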
DAT uptake mod: modulates human dopamine transporter uptake under cocaine; LLC-PK1 hDAT cells, [14C]-dopamine uptake with cocaine IC80; actives deviate in either direction; B-score at 10 µM; 1.3% of 110,000 active; AID 449768;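 active = Z score or B-score, a plate-position-corrected score, falls beyond the plate's 99.7% confidence bounds, in either direction; inactive = both scores lie inside the 99.7% bounds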;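 note: scored against the spread of the other compound wells on the same plate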
M1 agonist: agonists of M1 muscarinic receptor | CHO-M1 cells, Fluo-4 calcium fluorescence, agonist mode; hits give high values | B-score at 10 µM | 3% of 64,000 active;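 active = fluorescence rise, raw or as B-score row- and column-corrected plate score, outside the 99.7% band of its plate's samples, either direction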
M1 antag: M1 muscarinic receptor (rat) antagonism; P08482; CHO-M1 cells, Fluo-4 calcium, ACh EC80 antagonist mode; hits give low values; B-score at 10 µM; 3.4% of 64,000 active;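 active = calcium fluorescence response, raw or row-and-column corrected B-score, differing from the plate sample mean either way at a set confidence level, mostly lower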
Jurkat tox 60K: cytotoxicity toward Jurkat cells. Jurkat E6.1 viability, ATP luminescence, 48 h. inhibition, % at 4 µM. 1.2% of 56,000 active. AID 463;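 active = inhibition above the mean inhibition of all tested compounds plus 3 SD, cut at about 28% in these data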
M1 agonist conf: rat M1 muscarinic agonism, confirmation; shares compounds with M1 agonist; CHO-M1 cells, Fluo-4 calcium fluorescence, agonist mode; actives lie on both sides; fluorescence change (max-min) at 10 µM; 19% of 1,700 active; AID 1488;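 active = fluorescence change differs from the solvent-only DMSO control mean at a set confidence level in both duplicate runs; inconclusive = differs from solvent-only control mean in just one of two runs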;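 note: an EC20 dose of acetylcholine follows compound addition during the same imaging run; raw fluorescence intensity difference in instrument units with no normalization to controls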
M4 agonist ctr: rat M4 muscarinic agonism, M1 counter-screen; shares compounds with M1 agonist; CHO M4/Gqi5 cells, Fluo-4 calcium fluorescence, agonist mode; actives lie on both sides; fluorescence change (max-min) at 10 µM; 9% of 1,700 active;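 active = fluorescence change differing from the plate's solvent-only control wells at 99.7% confidence in both duplicates, whether higher or lower; inconclusive = differs from solvent controls in only one of two duplicates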
Active calls of the source: *; ? = inconclusive; . = not tested or not shown.

SMILES	D1 mod	HEK293 NFkB inh	DAT uptake mod	M1 agonist	M1 antag	Jurkat tox 60K	M1 agonist conf	M4 agonist ctr
CN(C)C(=O)CCc1nc(-c2ccc(C(C)(C)C)cc2)no1	-2.97	16.1	-0.462	-1.98	-0.616	4.3	.	.
CSCCC(NC=C1C(=O)OC(C)(C)OC1=O)C(=O)O (stereo not drawn)	.	12.8	-0.359	-0.411	0.2	-2.8	.	.
CCOC(=O)CC1=C(C(=O)OCC)C(c2ccc(OC)cc2OC)C(C#N)=C(N)O1 (stereo not drawn)	1.02	13.3	0.304	6.99*	1	4.1	-1.69	-43.2
COc1ccc(C(=O)Nc2ccc(Cl)cc2C(=O)NCCO)cc1	-0.196	-2.3	-0.0609	-0.121	0.199	6.1	.	.
CCOC(=O)c1ccc(S(=O)(=O)N2CCNCC2)cc1	.	.	0.108	.	.	.	.	.
Cn1c(=O)cc(SCC(=O)Nc2cccnc2)c2ccccc21	-0.0927	2.5	-0.601	2.69*	-0.212	7.8	1.18	-13.5
COc1ccc(C2=CC(c3ccc(C)cc3)n3nnnc3N2)cc1 (stereo not drawn)	.	.	-0.436	9.56*	-0.416	.	3.32	-32.4
CCn1c(COc2ccccc2C)nnc1SCC(=O)CC(=O)Nc1ccccc1	-0.978	6.3	1.81	3.26*	2.7*	0.6	?	-54.2
CCOC(=O)C1CCN(C(c2cc3c(C)ccc(C)c3[nH]c2=O)c2nnnn2C2CCCCC2)CC1 (stereo not drawn)	-1.39	17.7	-0.142	2.58*	0.0963	1.1	-32.6*	-57.2
CCC(C(=O)OC)n1cnc2c(nnn2-c2ccc(OC)cc2)c1=O (stereo not drawn)	0.292	9.2	0.513	4.28*	0.31	-4.5	-3.1	-34.7
CCC(Sc1nc(=O)cc(N)n1-c1ccccc1)C(=O)Nc1cc(C)on1 (stereo not drawn)	-0.643	7.9	0.0237	0.0537	-0.147	-0.9	.	.
CCOC(=O)C(C)Sc1nnc(CNC(=O)c2ccc(OC)cc2)n1C1CCCCC1 (stereo not drawn)	-2.37	6.8	0.913	3.28*	-0.97	-1.5	?	?
CC(=O)c1ccc(NC(=O)c2cnn3ccccc23)cc1	.	.	-0.683	.	.	.	.	.
Cc1ccc(S(=O)(=O)N2CCCC2c2nc3ccccc3s2)cc1 (stereo not drawn)	.	.	-1.32	.	.	.	.	.
CCN(CC)CC(=O)Nc1ccc2c(c1)Nc1ccccc1CC2	-0.521	4.4	0.966	2.05	-0.0952	3.9	.	.
Cc1c(NC(=O)CSC2=C(C#N)C(c3ccccc3F)CC(=O)N2)c(=O)n(-c2ccccc2)n1C (stereo not drawn)	-0.0632	1.7	-0.433	3.43*	0.182	3.7	-27.4	?
Cc1ccc(S(=O)(=O)NC(C)(C)CSc2nncn2N)cc1	0.631	2.5	0.603	0.181	0	1.1	.	.
CCn1c(SCC(=O)c2cc(C)n(-c3ccc(C(=O)OC)cc3)c2C)nnc1-c1cccnc1	-2.22	-2.4	2.3	3.9*	-2.08	6.0	-20.3*	?
Cc1cccc(S(=O)(=O)C(C#N)c2nc3ccccc3nc2N2CCCC2)c1 (stereo not drawn)	0.799	7.7	2.35	5.98*	0.302	-2.7	-3.02	-11.1
CCOC(=O)N1CCC(NCCNC(=O)c2ccccc2)CC1	-0.0452	10.8	0.0866	.	.	.	.	.
COc1ccc(NC(=O)c2ccco2)cc1NC(=O)c1ccc(C)cc1	-0.518	14.9	-0.0278	0.228	-0.289	-3.5	.	.
O=C1CN(C(=O)OCc2ccccc2)c2ccccc2N1	2.38	-10.1	-0.0822	0.258	-0.254	.	.	.
CCCCc1cc(=O)oc2cc(C)c(CN3CCCC3)c(O)c12	2.22	0.6	0.266	-0.583	0.0638	-1.2	.	.
COCCN1CCn2c(nc3cc(NC(=O)c4cccs4)ccc32)C1	.	.	-0.436	.	.	.	.	.
Cc1nc2nc(-c3cccs3)cn2nc1C	-1.33	-25.2	-0.738	100*	0.542	9.3	1066*	1014*
O=C(c1ccc(CS(=O)(=O)c2c(Cl)cccc2Cl)o1)N1CCN(c2ccccn2)CC1	0.758	13.4	1.43	3.36*	-2.98*	0.9	-15.7	-24.3

Source: PubChem BioAssay
